22 compounds from ChEMBL document CHEMBL1135984, “Mechanism-based design of parasite-targeted artemisinin derivatives: synthesis and antimalarial activity of new diamine containing analogues” (J Med Chem, 2002) can be followed below.

Assay [1] deals with Plasmodium falciparum. In words: (§1) In vitro inhibitory concentration against chloroquine-resistant Plasmodium falciparum K1. Format: functional, organism-based. In outline:
(§2)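 48 h growth assay in human erythrocytes (2% parasitemia, 0.5% haematocrit) in RPMI 1640 with 25 mM HEPES, 32 mM NaHCO3 and 10% human serum, under 3% O2/4% CO2/93% N2 at 37 °C. DMSO stocks diluted in medium; triplicates. 0.5 μCi [3H]-hypoxanthine added at 24 h, uptake counted 24 h later. IC50 by probit interpolation of log dose–response versus drug-free controls.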

The subject of assay [2] is Mus musculus. In words: 50% effective dose for antimalarial activity (in vivo) against Plasmodium berghei. Type of assay: functional. In outline:
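Male Swiss albino mice, 18-22 g, infected ip with 10^7 P. berghei NS parasitized erythrocytes. Dosed ip or orally once daily for 4 days from the day of infection, in methanol/PBS/DMSO (2:5:3 v/v). Parasitemia read the day after the last dose. ED50 (50% suppression versus vehicle controls) taken from a plot of log dose against parasitemia.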

The species named for assay [3] is Mus musculus. In words: 90% effective dose against Plasmodium yoelii in mice (Mus musculus). Format: functional.
The species named for assay [4] is Mus musculus. In words: 50% effective dose against Plasmodium yoelii in mice (Mus musculus). Type of assay: functional.
Assay [5] relates to Plasmodium falciparum. In words: In vitro inhibitory concentration against chloroquine-sensitive Plasmodium falciparum HB3. Type of assay: functional, organism-based. The method in brief:
as §2

Assay [6] has as its system Plasmodium falciparum. The description is as §1. Type of assay: functional, organism-based. In outline:
as §2
The source holds these as a separate data set.

With `C[C@H]1[C@@H](CCN2CCN(c3cccc(C(F)(F)F)c3)CC2)O[C@@H]2OC3(C)CCC4[C@H](C)CC[C@@H]1[C@]42OO3` (single isomer, unassigned), the IC50 (as a rule, the concentration at which inhibition is half-maximal) in assay [1] came to 6.19 nM. The ED50 (as a rule, the midpoint of the dose-response relation) in assay [2] was 3.12 mg/kg; in assay [4], less than 10 mg/kg. Also, the ED90 in assay [3] was less than 10 mg/kg.

Take `C[C@H]1[C@@H](OCc2ccc(CN3CCN(c4ccccc4)CC3)cc2)O[C@@H]2OC3(C)CCC4[C@H](C)CC[C@@H]1[C@]42OO3` (single isomer, unassigned): the IC50 in assay [1] was determined as 8.2 nM.

With `C[C@H]1[C@@H](OCc2ccc(CN3CCN(c4ccc(F)cc4)CC3)cc2)O[C@@H]2OC3(C)CCC4[C@H](C)CC[C@@H]1[C@]42OO3` (single isomer, unassigned), the IC50 amounted to 2.3 nM in assay [5] and 6.3 nM in assay [1].

In assay [1], `C[C@H]1[C@@H](OCc2cccc(CN3CCN(c4cccc(C(F)(F)F)c4)CC3)c2)O[C@@H]2OC3(C)CCC4[C@H](C)CC[C@@H]1[C@]42OO3` (single isomer, unassigned) came in with an IC50 of 22.5 nM.

`C[C@H]1[C@@H](CCN2CCN(Cc3ccccc3)CC2)O[C@@H]2OC3(C)CCC4[C@H](C)CC[C@@H]1[C@]42OO3` (single isomer, unassigned) had an IC50 in assay [1] of 4.22 nM. Moreover, the ED90 in assay [3] is more than 10 mg/kg. In addition, the ED50 in assay [4] is less than 10 mg/kg.

Consider `C[C@H]1[C@@H](OCc2ccc(CN3CCN(c4ccc([N+](=O)[O-])cc4)CC3)cc2)O[C@@H]2OC3(C)CCC4[C@H](C)CC[C@@H]1[C@]42OO3` (single isomer, unassigned), for which, in assay [1], the IC50 was found to be 138 nM.

In assay [1], `C[C@@H]1CC[C@H]2[C@@H](C)C(=O)O[C@@H]3O[C@@]4(C)CC[C@@H]1[C@]32OO4` [ARTEMISININ] returned an IC50 of 12.5 nM.

In assay [1], `CCCN(CCC)CC[C@H]1O[C@@H]2O[C@]3(C)CC[C@H]4[C@H](C)CC[C@@H]([C@H]1C)[C@@]24OO3` displayed an IC50 of 7.51 nM.

As for `C[C@H]1[C@@H](CCN2CCN(c3ccccc3)CC2)O[C@@H]2OC3(C)CCC4[C@H](C)CC[C@@H]1[C@]42OO3` (single isomer, unassigned), the IC50 in assay [1] came to 3.15 nM. The same compound displayed an ED90 in assay [3] of more than 10 mg/kg. The compound also registered an ED50 in assay [4] of less than 10 mg/kg.

`C[C@H]1[C@@H](OCc2cccc(CN3CCN(c4ccc(Cl)cc4)CC3)c2)O[C@@H]2OC3(C)CCC4[C@H](C)CC[C@@H]1[C@]42OO3` (single isomer, unassigned) gave an IC50 in assay [1] of 13.3 nM.

As to `C[C@H]1[C@@H](CCN2CCN(c3ccc(F)cc3)CC2)O[C@@H]2OC3(C)CCC4[C@H](C)CC[C@@H]1[C@]42OO3` (single isomer, unassigned), the half-maximal inhibitory concentration (IC50) in assay [1] amounted to 5.96 nM. For the same compound, the ED90 in assay [3] stood at 10 mg/kg. This compound also displayed an ED50 in assay [4] of less than 10 mg/kg.

In turn, `C[C@H]1[C@@H](CCN2CCOCC2)O[C@@H]2OC3(C)CCC4[C@H](C)CC[C@@H]1[C@]42OO3` (single isomer, unassigned) had an IC50 in assay [1] of 4.22 nM.

On to `C[C@H]1[C@@H](OCc2cccc(CN3CCN(c4ccccc4)CC3)c2)O[C@@H]2OC3(C)CCC4[C@H](C)CC[C@@H]1[C@]42OO3` (single isomer, unassigned), for which the figures for the IC50 in assay [5] and in assay [1] were 3.4 nM and 6.6 nM, respectively.

Consider `C[C@H]1[C@H](OC(=O)CCC(=O)[O-])O[C@@H]2O[C@@]3(C)CC[C@H]4[C@H](C)CC[C@@H]1[C@@]24OO3.[Na+]` [SODIUM ARESUNATE], for which the ED90 in assay [3] worked out at 100 mg/kg. Also, the ED50 in assay [4] came to 1.6 mg/kg.

Turning to `C[C@H]1[C@@H](OCc2cccc(CN3CCN(c4ccc([N+](=O)[O-])cc4)CC3)c2)O[C@@H]2OC3(C)CCC4[C@H](C)CC[C@@H]1[C@]42OO3` (single isomer, unassigned), the IC50 in assay [5] and in assay [1] was 4.3 nM throughout.

In assay [1], `C[C@H]1[C@@H](CCN2CCCCC2)O[C@@H]2OC3(C)CCC4[C@H](C)CC[C@@H]1[C@]42OO3` (single isomer, unassigned) gave an IC50 of 4.83 nM.

For `C[C@H]1[C@@H](OCc2cccc(CN3CCN(c4ccc(F)cc4)CC3)c2)O[C@@H]2OC3(C)CCC4[C@H](C)CC[C@@H]1[C@]42OO3` (single isomer, unassigned), the IC50 in assay [5] and in assay [1] was 12.6 nM throughout.

`C[C@H]1[C@@H](CCN2CCN(c3ccc(Cl)cc3)CC2)O[C@@H]2O[C@]3(C)CC[C@H]4[C@H](C)CC[C@@H]1[C@@]24OO3` had an IC50 in assay [1] of 8.16 nM.

Regarding `C[C@H]1[C@@H](OCc2ccc(CN3CCN(Cc4ccccc4)CC3)cc2)O[C@@H]2O[C@]3(C)CC[C@H]4[C@H](C)CC[C@@H]1[C@@]24OO3`, the IC50 was 1.8 nM in assay [5] and 3.8 nM in assay [1].

Regarding `CO[C@H]1O[C@@H]2O[C@@]3(C)CC[C@H]4[C@H](C)CC[C@@H]([C@H]1C)[C@@]24OO3` [ARTEMETHER], the IC50 in assay [5] stood at 9.2 nM; in assay [1], 6.5 nM; in assay [6] it was 7.94 nM.

In assay [1], `C[C@H]1[C@@H](CCN2CCN(c3ccc([N+](=O)[O-])cc3)CC2)O[C@@H]2OC3(C)CCC4[C@H](C)CC[C@@H]1[C@]42OO3` (single isomer, unassigned) displayed an IC50 of 4.29 nM. The ED90 in assay [3] is more than 10 mg/kg. The ED50 in assay [4] was less than 10 mg/kg.

On to `C[C@H]1[C@@H](OCc2ccc(CN3CCN(c4ccc(C(F)(F)F)cc4)CC3)cc2)O[C@@H]2OC3(C)CCC4[C@H](C)CC[C@@H]1[C@]42OO3` (single isomer, unassigned), for which the IC50 in assay [5] was found to be 8.1 nM; in assay [1] it was 12.5 nM.
